A short description of series [1]: folding enthalpy; higher = less favourable; fluorescence melt of hairpins on a sequencing array, two-state fit. The settings on record: sodium 0.088 M. Summed up: (§1)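 In 50 mM Na-HEPES pH 8.0 containing 25 mM NaCl, hairpins from the library on a sequenced MiSeq flow cell were imaged for Cy3 fluorescence at 2.5 °C steps up to 60 °C, with Cy3 and quencher oligos annealed. After normalisation to pre-quench Cy3 and to control constructs, two-state fits with bootstrapping gave melting temperature and folding enthalpy. Four replicates were combined by inverse-variance weighting, and fitted temperatures were shifted up by 9.35 °C to match UV melts.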

Series [2] is described as follows: melting temperature; fluorescence melt of hairpins on a sequencing array, two-state fit, raised by 9.35 °C to match UV melts. Conditions: sodium 0.088 M. Summed up: as §1

With GTCTCCGAAAGGAATGAC ((((((....)))..))), the folding enthalpy in series [1] is -20.7 kcal/mol. Besides, the Tm in series [2] worked out at 35.2 °C.
The matching figures for GTCTCCGAAAGGACGGAC ((((((....)))..))): -15.7 kcal/mol and 35.7 °C.
Turning to GTCTCCGAAAGGAGGGAC ((((((....)))..))), the folding enthalpy in series [1] was -9.56 kcal/mol. Besides, the Tm in series [2] came to 41.7 °C.
The matching figures for GTCTCCGAAAGGATGAC ((((((....))).))): -25.6 kcal/mol and 48.5 °C.
Regarding GTCTCCGGAAACAGAGAC (((((.(....).))))), the folding enthalpy in series [1] is -25.8 kcal/mol. Further, the Tm in series [2] was determined as 38.3 °C.
Take GTCTCCTCGAAAGAGGAC (((..(((....)))))): the folding enthalpy in series [1] was -9.88 kcal/mol. Moreover, in series [2], the Tm is 32 °C.
In the case of GTCTCGACGAAAGTCGAC (((..(((....)))))), in series [1], the folding enthalpy is -8.21 kcal/mol. Moreover, the Tm in series [2] was 35.1 °C.
Regarding GTCTCGCGAAAGCGCGAC (((.(((....))).))), the folding enthalpy in series [1] is -27.7 kcal/mol. In addition, the Tm in series [2] is 53 °C.
For GTCTCGCGAAAGCGGAC (((.(((....)))))), in that order: -16.9 kcal/mol and 53.7 °C.
For GTCTCGGAAACGAGAC ((((((....)))))), the folding enthalpy in series [1] is -44.5 kcal/mol. In series [2], the Tm worked out at 64.8 °C.
Consider GTCTCGGGAAACCGAAAC ((.((((....)))).)), for which the folding enthalpy in series [1] was -15.4 kcal/mol. In addition, in series [2], the Tm was 34.7 °C.
For GTCTCTCCGAAAGGAGAC (((..(((....)))))), in that order: -9.6 kcal/mol and 35.8 °C.
Regarding GTCTCTCGAAAGAGGAC (((.(((....)))))), in series [1], the folding enthalpy is -24.2 kcal/mol. In addition, the Tm in series [2] came out at 45.1 °C.
Regarding GTCTCTCGAAAGAGGGAC (((.(((....))).))), the folding enthalpy in series [1] was -36.1 kcal/mol. Moreover, the Tm in series [2] was 55.5 °C.
For GTCTGACCGAAAGGTGAC (((..(((....)))))), in that order: -19.3 kcal/mol and 38.9 °C.
Take GTCTGACGAAAGTCTGAC (((.(((....))).))): the folding enthalpy in series [1] is -34 kcal/mol. The Tm in series [2] was 57.2 °C.
As for GTCTGAGCGAAAGCTGAC (((..(((....)))))), the folding enthalpy in series [1] is -17.6 kcal/mol. Moreover, the Tm in series [2] was found to be 41.2 °C.
GTCTGCGAAAGCAAGAC ((((((....))).))): in series [1], the folding enthalpy is -26.3 kcal/mol. The Tm in series [2] is 60.5 °C.
As to GTCTGCGAAAGCATAGAC ((((((....)))..))), the folding enthalpy in series [1] was -19.9 kcal/mol. The Tm in series [2] was found to be 45.9 °C.
For the sequence GTCTGGCGAAAGCCGAC (((.(((....)))))), the folding enthalpy in series [1] was -16 kcal/mol. The Tm in series [2] came to 55.8 °C.
The matching figures for GTCTGGGGAAACCCAGAC (((((((....))))))): -37.6 kcal/mol and 68.5 °C.
On to GTCTGGGGAAACCCGGAC (((.(((....))).))), for which the folding enthalpy in series [1] is -39.6 kcal/mol. Further, the Tm in series [2] worked out at 55.5 °C.
In the case of GTCTGGGGAAACTCAGGC (.(((.(....).))).), in series [1], the folding enthalpy is -23.3 kcal/mol. The Tm in series [2] was found to be 35.8 °C.
Turning to GTCTGGGGAAACTCGGAC (((.(.(....).).))), the folding enthalpy in series [1] is -28.8 kcal/mol. For the same sequence, the Tm in series [2] came out at 37.1 °C.
As for GTCTGTGCGAAAGCAGAC (((..(((....)))))), in series [1], the folding enthalpy is -19.5 kcal/mol. In addition, in series [2], the Tm is 46.4 °C.
In the case of GTCTGTGGAAACATAGAC ((((.((....)).)))), the folding enthalpy in series [1] is -31.2 kcal/mol. The Tm in series [2] came to 44.5 °C.
GTCTGTGGAAACATGGAC (((..((....))..))): the folding enthalpy in series [1] is -26.8 kcal/mol. The Tm in series [2] came to 37.3 °C.
For GTCTGTGGAAACGCAGAC (((((.(....).))))), in that order: -48 kcal/mol and 53.8 °C.
On to GTCTGTGGAAACGTAGAC ((((..(....)..)))), for which the folding enthalpy in series [1] was -23.6 kcal/mol. Also, the Tm in series [2] came to 37.2 °C.
The matching figures for GTCTTAGGAAACTAAGAC (((((((....))))))): -38.4 kcal/mol and 53.7 °C.
As to GTCTTCCCGAAAGGGGAC (((..(((....)))))), the folding enthalpy in series [1] is -12.5 kcal/mol. The Tm in series [2] is 35.9 °C.
Turning to GTCTTCCGAAAGGAGAC (((.(((....)))))), the folding enthalpy in series [1] is -23.4 kcal/mol. In series [2], the Tm stood at 47.6 °C.
Turning to GTCTTCGAAAGAAATGAC ((((((....)))..))), the folding enthalpy in series [1] is -9.91 kcal/mol. Further, the Tm in series [2] turned out to be 25.1 °C.
On to GTCTTCGAAAGAACGGAC ((((((....)))..))), for which the folding enthalpy in series [1] is -14.6 kcal/mol. The Tm in series [2] was found to be 30.4 °C.
Take GTCTTCGAAAGAATAGAC ((((((....)))..))): in series [1], the folding enthalpy is -19.5 kcal/mol. Further, the Tm in series [2] was 30.7 °C.
On to GTCTTCGAAAGAATGAC ((((((....))).))), for which the folding enthalpy in series [1] was -25 kcal/mol. The Tm in series [2] was 37.9 °C.

The values above are taken from the array DNA melting data of Ke et al. (doi:10.1101/2024.01.08.574731).
